Data reported in ChEMBL document CHEMBL4017509, “A Dual Modulator of Farnesoid X Receptor and Soluble Epoxide Hydrolase To Counter Nonalcoholic Steatohepatitis” (J Med Chem, 2017).
Calls of active or inactive are those of the source. The calls are words filed in the database; no cut-off is given here.

Tests used:
Bile acid receptor = target: T1, Bile acid receptor (Homo sapiens, UniProt Q96RI1); experiment: Transactivation of human FXR expressed in human HeLa cells co-expressing BSEP after 24 hrs by dual-glo luciferase reporter gene assay; format: cell-based
T1 sequence (Q96RI1 whole entry): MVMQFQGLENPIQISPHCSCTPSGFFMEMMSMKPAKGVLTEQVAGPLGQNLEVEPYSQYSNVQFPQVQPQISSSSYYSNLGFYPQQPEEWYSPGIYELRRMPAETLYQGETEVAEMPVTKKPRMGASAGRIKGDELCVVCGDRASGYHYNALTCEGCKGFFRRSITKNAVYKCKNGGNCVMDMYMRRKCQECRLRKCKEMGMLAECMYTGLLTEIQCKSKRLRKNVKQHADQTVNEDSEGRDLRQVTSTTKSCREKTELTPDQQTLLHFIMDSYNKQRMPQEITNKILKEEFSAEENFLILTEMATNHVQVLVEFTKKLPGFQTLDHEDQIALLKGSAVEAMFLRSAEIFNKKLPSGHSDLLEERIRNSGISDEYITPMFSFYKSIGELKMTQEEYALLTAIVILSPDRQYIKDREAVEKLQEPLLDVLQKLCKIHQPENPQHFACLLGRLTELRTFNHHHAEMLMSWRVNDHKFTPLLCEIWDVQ
Procedure, shortened: (§1)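 HeLa cells in DMEM/10% FCS at 37 °C, 5% CO2; switched to 0.5% charcoal-stripped FCS before calcium phosphate co-transfection with pcDNA3-hFXR, pSG5-hRXR, BSEP promoter–firefly luciferase reporter and pRL-SV40 renilla. Compound in 0.1% DMSO, phenol red-free medium, 24 h.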

[1] = target: T2, Bifunctional epoxide hydrolase 2 (Homo sapiens, UniProt P34913); experiment: Inhibition of recombinant human sEH using PHOME as substrate preincubated for 30 mins followed by substrate addition measured for 30 mins by fluorescence photometric method
T2 sequence (P34913 whole entry): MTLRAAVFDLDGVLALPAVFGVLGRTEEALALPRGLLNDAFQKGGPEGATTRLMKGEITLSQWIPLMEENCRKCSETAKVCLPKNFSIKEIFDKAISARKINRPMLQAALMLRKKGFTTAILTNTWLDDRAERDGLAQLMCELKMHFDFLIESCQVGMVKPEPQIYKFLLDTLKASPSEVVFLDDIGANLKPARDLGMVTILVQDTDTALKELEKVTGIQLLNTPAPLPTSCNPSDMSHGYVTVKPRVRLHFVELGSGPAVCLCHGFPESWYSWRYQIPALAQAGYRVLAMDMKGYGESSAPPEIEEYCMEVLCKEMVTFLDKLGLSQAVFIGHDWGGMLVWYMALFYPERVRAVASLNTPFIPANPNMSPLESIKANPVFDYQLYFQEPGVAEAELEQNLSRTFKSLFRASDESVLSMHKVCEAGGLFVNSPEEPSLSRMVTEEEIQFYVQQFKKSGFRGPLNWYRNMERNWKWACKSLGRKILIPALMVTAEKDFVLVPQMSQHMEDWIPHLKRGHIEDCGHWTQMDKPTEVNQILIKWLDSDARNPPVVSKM
Procedure, shortened: (§2)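 Recombinant human sEH in Bis-Tris buffer pH 7, 0.1 mg/mL BSA, 0.01% Triton X-100 (final), preincubated 30 min at room temperature with compound (1% DMSO final). PHOME added at 50 μM final; 6-methoxynaphthaldehyde fluorescence read each minute for 30 min.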

[2] = target: T3, Bile acid receptor (Homo sapiens) (UniProt Q96RI1); experiment: Transactivation of human FXR expressed in human HeLa cells co-expressing BSEP at 50 uM after 24 hrs by dual-glo luciferase reporter gene assay relative to GW4064; format: cell-based; procedure, shortened: as §1
T3 sequence (whole entry): T1 sequence (Q96RI1 whole entry)

[3] = target: T4, Bifunctional epoxide hydrolase 2 (Homo sapiens) (UniProt P34913); experiment: Inhibition of recombinant human sEH at 50 uM using PHOME as substrate preincubated for 30 mins followed by substrate addition measured for 30 mins by fluorescence photometric method; procedure, shortened: as §2
T4 sequence (whole entry): T2 sequence (P34913 whole entry)

[4] = target: T4, Bifunctional epoxide hydrolase 2 (Homo sapiens); experiment: Inhibition of sEH in human HepG2 cells assessed as NF-kappaB mRNA expression at 1 uM after 8 to 16 hrs by SYBR green based qRT-PCR analysis relative to DMSO control; format: cell-based
Procedure, shortened: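 HepG2 cells treated with compound or 0.1% DMSO vehicle; NF-κB mRNA quantified by SYBR Green qRT-PCR, comparative ΔΔCt with GAPDH reference; expressed as % of vehicle (100%).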

Liver = experiment: Drug level in Sprague-Dawley rat liver microsomes treated with 4-(tert-Butyl)-N-(2-chloro-4-(methylsulfonamido)benzyl)-benzamide at 10 uM preincubated with NADPH regenerating system for 5 mins followed by addition of liver microsomes by LC-MS/MS method; format: ADME, microsome

| Compound | IC50 ([1]; read-out: IC50) [nM] | inhibition [3] [%] | inhibition [4] [%] | Drug metabolism (Liver) | IC50 [1] | EC50 (Bile acid receptor) [nM] | Emax [2] |
| --- | --- | --- | --- | --- | --- | --- | --- |
| CC(C)(C)c1ccc(C(=O)NCc2ccc(C(=O)O)cc2F)cc1 | 1430 |  |  |  |  | 7.8 | 26% |
| O=C(O)c1ccc(CNC(=O)c2ccc(-c3ccccc3)cc2)cc1 |  |  |  |  |  |  | 24% |
| O=C(O)c1ccc(CNC(=O)c2ccc(Cl)c(Cl)c2)cc1 | 10500 |  |  |  |  |  | inactive |
| Cc1ccc(C(=O)NCc2ccc(C(=O)O)cc2)cc1 |  | 24 |  |  |  |  | 15% |
| Cc1cccc(C(=O)NCc2ccc(C(=O)O)cc2)c1 |  | 37 |  |  |  |  | inactive |
| CN(C)c1ccc(C(=O)NCc2ccc(C(=O)O)cc2)cc1 |  | 19 |  |  |  |  | inactive |
| CC(C)(C)c1ccc(C(=O)NCc2ccc(OC(F)(F)F)cc2)cc1 | 220 |  |  |  |  | 160 | 26% |
| CC(C)(C)c1ccc(C(=O)NCc2ccc(C(=O)O)c(Cl)c2)cc1 |  | 50 |  |  |  | 8.8 | 21% |
| C[C@@H]1C[C@H]2[C@@H]3CCC4=CC(=O)C=C[C@]4(C)[C@@]3(F)[C@@H](O)C[C@]2(C)[C@@]1(O)C(=O)CO |  |  | 59.4 |  |  |  |  |
| CC(NC(=O)c1ccc(C(C)(C)C)cc1)c1ccc(C(=O)O)cc1 (centres undefined) |  | 37 |  |  |  | 76 | 24% |
| O=C(O)c1ccc(CNC(=O)C2CCNCC2)cc1 |  | < 3 |  |  |  |  | inactive |
| CC(C)(C)c1ccc(C(=O)NCc2ccc(C(=O)O)c(F)c2)cc1 | 20300 |  |  |  |  | 140 | 28% |
| COc1ccc(C(=O)NCc2ccc(C(=O)O)cc2)cc1OC |  | 26 |  |  |  | 370 | 18% |
| CC(C)(CO)c1ccc(C(=O)NCc2ccc(NS(C)(=O)=O)cc2Cl)cc1 |  |  |  | Metabolite_Detected |  |  |  |
| Cc1cc(C(=O)O)ccc1CNC(=O)c1ccc(C(C)(C)C)cc1 | 680 |  |  |  |  |  | inactive |
| O=C(O)c1ccc(CNC(=O)c2ccc3ccccc3c2)cc1 |  | 45 |  |  |  | 1360 | 18% |
| CC(C)Oc1ccc(CNC(=O)c2ccc(C(C)(C)C)cc2)cc1 |  |  |  |  | Nd(Insoluble) | 170 | 26% |
| CC(C)(C)c1ccc(C(=O)NCc2ccc(S(N)(=O)=O)cc2F)cc1 | 137 |  |  |  |  | 970 | 34% |
| CC(=O)NS(=O)(=O)c1ccc(CNC(=O)c2ccc(C(C)(C)C)cc2)cc1 | 12700 |  |  |  |  |  | inactive |

| Compound | IC50 ([1]; read-out: IC50) [nM] | inhibition [3] [%] | inhibition [4] [%] | Drug metabolism (Liver) | IC50 [1] | EC50 (Bile acid receptor) [nM] | Emax [2] |
| --- | --- | --- | --- | --- | --- | --- | --- |
| Cc1ccccc1C(=O)NCc1ccc(C(=O)O)cc1 |  | 14 |  |  |  |  | inactive |
| CC(C)(C)c1ccc(C(=O)NCc2ccc(-c3nnn[nH]3)cc2)cc1 | 18200 |  |  |  |  | 120 | 23% |
| CC(C)(C)c1ccc(NC(=O)Nc2ccc(C(=O)O)cc2)cc1 | 18500 |  |  |  |  | 3800 | 14% |
| COc1cc(C(=O)NCc2ccc(C(=O)O)cc2)ccc1C(C)(C)C | 5040 |  |  |  |  | 1200 | 23% |
| O=C(O)c1ccc(CNC(=O)c2cccc(-c3ccccc3)c2)cc1 | 10000 |  |  |  |  | 670 | 14% |
| CC(C)(C)c1ccc(C(=O)NCc2ccc(N)cc2Cl)cc1 |  |  |  | Metabolite_Detected |  |  |  |
| Cc1ccc(C(=O)NCc2ccc(C(=O)O)cc2)c(C)c1 |  | 7 |  |  |  |  | inactive |
| O=C(O)c1ccc(CNC(=O)c2ccc(C(F)(F)F)c(C(F)(F)F)c2)cc1 |  | 55 |  |  |  |  | inactive |
| O=C(O)c1ccc(CNC(=O)c2ccccc2-c2ccccc2)cc1 |  | 19 |  |  |  |  | 22% |
| CC(C)(C)c1ccc(C(=O)NCc2ccc(NS(C)(=O)=O)cc2)cc1 | 650 |  |  |  |  | 44 | 22% |
| O=C(O)c1ccc(CNC(=O)C2CCCCC2)cc1 |  | 37 |  |  |  |  | inactive |
| CC(C)(C)c1ccc(C(=O)NCc2ccc(SC(F)(F)F)cc2)cc1 | 390 |  |  |  |  | 0.4 | 19% |
| CC(C)(C)c1ccc(C(=O)NCc2ccc(C(=O)O)cc2Cl)cc1 | 170 |  |  |  |  | 7500 | 25% |
| Cc1cc(CNC(=O)c2ccc(C(C)(C)C)cc2)ccc1C(=O)O |  | 53 |  |  |  | 160 | 14% |
| CC(C)(C)c1ccc(C(=O)NCc2cccc(C(=O)O)c2)cc1 |  | 26 |  |  |  | 1700 | 14% |
| CC(C)(C)c1ccc(C(=O)NCc2ccc(NC(=O)C(F)(F)F)cc2)cc1 | 660 |  |  |  |  | 260 | 20% |
| O=C(O)c1ccc(CNC(=O)c2ccccc2)cc1 |  | 16 |  |  |  |  | 12% |
| Cc1ccc(C(=O)NCc2ccc(C(=O)O)cc2)cc1C |  | 52 |  |  |  | 320 | 12% |

Second part, led by results:

| IC50 ([1]; read-out: IC50) [nM] | inhibition [3] [%] | inhibition [4] [%] | Drug metabolism (Liver) | IC50 [1] | Compound | EC50 (Bile acid receptor) [nM] | Emax [2] |
| --- | --- | --- | --- | --- | --- | --- | --- |
| 1200 |  |  |  |  | CC(C)(C)c1ccc(C(=O)NCc2ccc(S(C)(=O)=O)cc2)cc1 | 3800 | 34% |
| 1630 |  |  |  |  | CC(C)(C)c1ccc(C(=O)NCc2ccc(CCC(=O)O)cc2)cc1 | 350 | 16% |
| 910 |  |  |  |  | CC(C)(C)c1ccc(C(=O)NCc2ccc(C#N)cc2)cc1 |  | inactive |
| 2050 |  |  |  |  | CC(C)(C)c1ccc(C(=O)NCc2ccc(CO)cc2)cc1 |  | inactive |
| 157 |  |  |  |  | CC(=O)c1ccc(CNC(=O)c2ccc(C(C)(C)C)cc2)cc1 | 100 | 29% |
| 20000 |  |  |  |  | CC(C)(C)c1ccc(C(=O)NCc2ccc(CC(=O)O)cc2)cc1 | 6400 | 19% |
| 280 |  |  |  |  | CC(C)(C)c1ccc(C(=O)NCc2ccc(S(N)(=O)=O)cc2)cc1 | 1400 | 16% |
| 510 |  |  |  |  | CC(C)(C)c1ccc(C(=O)NCc2ccc(C=O)cc2)cc1 | 5300 | 22% |
| 430 |  |  |  |  | COc1ccc(CNC(=O)c2ccc(C(C)(C)C)cc2)cc1 | 150 | 19% |
| 120 |  |  |  |  | CSc1ccc(CNC(=O)c2ccc(C(C)(C)C)cc2)cc1 | 100 | 33% |
| 220 |  |  |  |  | C[S+]([O-])c1ccc(CNC(=O)c2ccc(C(C)(C)C)cc2)cc1 (centres undefined) | 1300 | 24% |
| 3500 |  |  |  |  | CC(C)(C)c1ccc(C(=O)NCc2ccc(N)cc2)cc1 |  | inactive |
| 19000 |  |  |  |  | CC(C)(C)c1ccc(C(=O)NCc2ccc(OCC(=O)O)cc2)cc1 | 730 | 21% |
| 4200 |  |  |  |  | CC(C)(C)c1ccc(C(=O)NCc2ccc(C(=O)O)cc2)cc1 | 370 | 13% |
| 4600 |  |  |  |  | CN(C)C(=O)c1ccc(CNC(=O)c2ccc(C(C)(C)C)cc2)cc1 | 170 | 17% |
| 1120 |  |  |  |  | CC(=O)Nc1ccc(CNC(=O)c2ccc(C(C)(C)C)cc2)cc1 | 2900 | 31% |
| 570 |  |  |  |  | CCOc1ccc(CNC(=O)c2ccc(C(C)(C)C)cc2)cc1 | 160 | 31% |
| 1200 |  |  |  |  | CC(C)(C)c1ccc(C(=O)NCc2ccc(C(N)=O)cc2)cc1 | 3800 | 27% |
| 1900 |  |  |  |  | CNC(=O)c1ccc(CNC(=O)c2ccc(C(C)(C)C)cc2)cc1 | 340 | 29% |
